Here are results for 87 compounds from PubChem BioAssay AID504382 (The Scripps Research Institute Molecular Screening Center, 2011).

The campaign covered roughly 2,500 compounds. About 460 (18%) were called active. Only a sample is shown. Unmarked numbers belong to inactive results.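 The calls were made as follows: active = mean activation above a cutoff of low control average plus 3 SD from the earlier screen (cut at about 12% in these data); inactive = the rest.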

This test can be described thus: IANBD-channel fluorescence artefacts in buffer – biochemical, artefact control for cardiac RTF calcium sensitizer project, confirmation (AID 504382). The note with it: IANBD fluorescence interference counterscreen, EC20 Ca2+, at 7.2 µM, stronger effect = higher value, scaled: EC20 calcium 0, EC100 calcium 100. In outline: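 Also added: EC20 calcium, 0.472 mM; dosing: single nominal 7.2 µM compound dose, 0.7% DMSO final; timing: 15 min, 25 °C; detection: fluorescence intensity, excitation 480 nm, emission 540 nm; replicates: each compound tested in triplicate wells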
For orientation: The purpose of a counterscreen is to sort out artefacts and off-target activity.
With `COc1ccc2nc3ccccc3[n+]([O-])c2c1`, the fluorescence artifact activation was 2.24%.

Take `Brc1ccc(-c2cn3nc4c(nc3n2)CCCC4)cc1`: the fluorescence artifact activation was 3.81%.

As for `COC(=O)N/N=C/c1cccnc1`, the fluorescence artifact activation is 0.05%.

Turning to `COc1ccc(C)cc1NC(=O)CC1COc2ccccc2O1` (configuration not stated), the fluorescence artifact activation is 0.06%.

Regarding `COc1ccccc1NS(=O)(=O)c1ccccc1C#N`, the fluorescence artifact activation was -0.04%.

Take `COc1ccc(/C=c2\s/c(=C/C(=O)c3ccc(C)cc3)[nH]c2=O)cc1OC`: the fluorescence artifact activation is 0.04%.

With `O=c1[nH]ncc2c3ccccc3n(Cc3cccc(Cl)c3)c12`, the fluorescence artifact activation is -0.06%.

With `CCC1C/C(=C\c2cc(OC)c(OC)cc2OC)C(=O)/C(=C/c2cc(OC)c(OC)cc2OC)C1` (configuration not stated), the fluorescence artifact activation is 5.41%.

On to `CCN(CC)c1ccc2cc(-c3nnc(-c4ccncc4)o3)c(=O)oc2c1`, for which the fluorescence artifact activation is 1.48%.

On to `Nc1ccc(S(N)(=O)=O)cc1N`, for which the fluorescence artifact activation is 196% (active).

In the case of `O=C(c1cccc(F)c1)N1CCN(C(=O)c2cc(-c3ccc(Cl)cc3Cl)on2)CC1`, the fluorescence artifact activation is 0.33%.

For `CCNC(=O)COc1ccc(-c2ccccc2)cc1`, the fluorescence artifact activation is 0.09%.

Consider `COc1ccc(/C=C2\SC(=S)N(CCCC(=O)Nc3ccccn3)C2=O)cc1OC`, for which the fluorescence artifact activation was 0.11%.

For the compound `Cc1cc[n+](-c2[nH]c(=O)sc2/C=N/N=C(\[O-])c2ccccc2)cc1C`, the fluorescence artifact activation was 3.62%.

For the compound `O=[N+]([O-])c1ccc(N/N=C\c2ccccc2OCc2ccccc2)cc1`, the fluorescence artifact activation was 5.45%.

In the case of `CC1=N/C(=C/c2ccc([N+](=O)[O-])cc2)C(=O)N1c1ccc(Cl)cc1Cl`, the fluorescence artifact activation is 0.01%.

As for `COc1cc(/C=C2\CC/C(=C\c3ccc(OCCO)c(OC)c3)C2=O)ccc1OCCO`, the fluorescence artifact activation was 0.12%.

Consider `CCN1C(=O)c2cccc3c(NC(=O)c4ccc5c(c4)OCCO5)ccc1c23`, for which the fluorescence artifact activation is 36.4% (active).

Take `Cc1cc(NC(=O)CN2C(=O)[C@@H]3[C@H](C2=O)[C@@H]2C[C@H]3C(Br)C2Br)no1` (some centres not stated): the fluorescence artifact activation was 19.4% (active).

Take `COc1ccccc1C1=NOC(Cn2c(=O)c3c(ncn3C)n(C)c2=O)C1` (configuration not stated): the fluorescence artifact activation is 0.23%.

As for `CN1CC=C2C(C#N)=C(N)C(C#N)(C#N)[C@H](c3cccs3)[C@H]2C1`, the fluorescence artifact activation was 0.05%.

Consider `CN1C2CCC1/C(=C/c1cccn1C)C(=O)/C2=C\c1cccn1C`, for which the fluorescence artifact activation is 0.09%.

Regarding `c1ccc(-c2cn3nc4c(nc3n2)CCCC4)cc1`, the fluorescence artifact activation is 19.1% (active).

Consider `CCC(c1nnnn1C1CCCCC1)N1CCN(C(=O)c2ccco2)CC1` (configuration not stated), for which the fluorescence artifact activation was 6.69%.

Consider `C#CCN1c2ccccc2Sc2cccnc21`, for which the fluorescence artifact activation is 0.15%.

Take `O=C(O)CN1C(=O)/C(=C\c2cn(CC(=O)N3CCOCC3)c3ccccc23)SC1=S`: the fluorescence artifact activation is 4.83%.

With `CSCCC(NC(=O)c1ccc(Cl)cc1)C(=O)OCC(=O)c1ccc[nH]1` (configuration not stated), the fluorescence artifact activation was 0.05%.

With `Cc1ccc(-n2nc(C)c(=O)c(-c3ccccc3)c2NC(=O)c2cccs2)cc1`, the fluorescence artifact activation was 1.25%.

With `O=C(N/N=C/c1ccc([N+](=O)[O-])cc1)c1cc(-c2ccc3c(c2)OCO3)n[nH]1`, the fluorescence artifact activation is 0.03%.

Regarding `Cc1cc([N+](=O)[O-])nn1CC(=O)Nc1c(C)n(C)n(-c2ccccc2)c1=O`, the fluorescence artifact activation is 3.39%.

For `CCOC(=O)C1(Cc2cccc(OC)c2)CCCN(Cc2nccn2CC)C1` (configuration not stated), the fluorescence artifact activation is 0.29%.

`O=C(Cn1c(C(F)(F)F)nc2ccccc21)NCCN1CCCC1`: the fluorescence artifact activation was 0.11%.

For the compound `COc1ccc(/C=N/NC(=O)c2cccnc2)cc1CN1CCOCC1`, the fluorescence artifact activation is 6.25%.

With `CCOC(=O)c1ccc[n+](CC(=O)Nc2cc(C(F)(F)F)ccc2Cl)c1`, the fluorescence artifact activation was 2.39%.

For the compound `COc1ccc(-c2nc(/C=C3\C(C)=Nc4ccccc43)c(O)o2)cc1`, the fluorescence artifact activation is 1.03%.

Turning to `CC(C)(CN1CCc2ccccc2C1)NS(=O)(=O)c1ccc(Cl)cc1`, the fluorescence artifact activation was 0.2%.

`O=C(Nc1ccc(Br)cc1)c1ccc(Br)c(S(=O)(=O)Nc2cccnc2)c1`: the fluorescence artifact activation was 4.66%.

As to `CC1(C)CCN2CCC(C)(C)c3c(O)ccc1c32`, the fluorescence artifact activation is 11.3%.

As for `O=C(C1=NN(c2ccccc2)C2C(=O)N(c3ccccc3)C(=O)C12)c1ccccc1` (configuration not stated), the fluorescence artifact activation was -0.1%.

For `O=C1c2ccccc2C(Nc2cccnc2)N1Cc1ccccc1Cl` (configuration not stated), the fluorescence artifact activation is 10.4%.

With `CCOC(=O)c1c(C(C)(C)C)oc2ccc(OCC#N)cc12`, the fluorescence artifact activation was 0.48%.

For `Cc1ccc([C@@H]2C3COCC=C3C(C#N)=C(N)C2(C#N)C#N)o1` (some centres not stated), the fluorescence artifact activation is 0.32%.

Take `CS(=O)(=O)Nc1ccc(C2=NN(C(=O)CCCC(=O)O)C(c3cccs3)C2)cc1` (configuration not stated): the fluorescence artifact activation was 16.5% (active).

For the compound `O=C(O)CN1C(=O)/C(=C/c2ccc(SCc3ccccc3)o2)SC1=S`, the fluorescence artifact activation was 11.5%.

Take `CN(C)c1ccc(/C=C/C(=O)c2c(O)c3ccccc3oc2=O)cc1`: the fluorescence artifact activation was 1.4%.

Turning to `CCCN1C(=O)/C(=C/C=C2\N(CC)c3ccccc3C2(C)C)SC1=S`, the fluorescence artifact activation is 0.48%.

On to `O=C(O)CCC(=O)NNC(=O)c1ccc(-c2ccccc2)cc1`, for which the fluorescence artifact activation is 49% (active).

With `O=C(COC(=O)C1CCC(=O)N1)Nc1ccc(Oc2ccccc2)cc1` (configuration not stated), the fluorescence artifact activation was 0.14%.

Take `CCOc1ccc(-c2nc3scc(-c4cccs4)c3c(=O)[nH]2)cc1`: the fluorescence artifact activation is 15.2% (active).

In the case of `Cc1ccc(N2C3=C(C(=O)CC(C)(C)C3)C(c3cn(C)nc3C)C3=C2CC(C)(C)CC3=O)cc1`, the fluorescence artifact activation was 8.85%.

Regarding `C=CCn1c(C)c(C(C)=O)c(N2CCN(c3ccccc3)CC2)nc1=S`, the fluorescence artifact activation was 28.9% (active).

Take `O=C(O)C1CCC(CNCc2ccccc2Cl)CC1` (configuration not stated): the fluorescence artifact activation is 0.76%.

Take `O=C1C(=Cc2ccco2)CCCC1=Cc1ccco1`: the fluorescence artifact activation was 6.25%.

Regarding `CCOC(=O)c1cc2c(=O)n3ccccc3nc2n(CCOC)c1=NC(=O)c1c(-c2c(F)cccc2Cl)noc1C`, the fluorescence artifact activation is 0.12%.

With `CCN(CC)c1ccc(/C=C(\C#N)C(=O)c2ccc(Br)cc2)cc1`, the fluorescence artifact activation is -0.11%.

As to `S=c1[nH]nc(-c2ccc(Cl)cc2)n1-c1ccc2c(c1)OCCO2`, the fluorescence artifact activation was 31.8% (active).

Turning to `CCCCC(=O)Nc1ccc(C(=O)Nc2ccc(OC)cc2[N+](=O)[O-])cc1`, the fluorescence artifact activation is 2.86%.

For `COc1cccc(F)c1C(=O)NC(=O)Nc1ccc2nc(C)oc2c1`, the fluorescence artifact activation is 42.8% (active).

Turning to `Cc1ccc(N=Cc2sc(O)c3ccccc23)cc1`, the fluorescence artifact activation was 0%.

For the compound `CCOC(=O)Cc1csc(CC(N)=O)n1`, the fluorescence artifact activation was 2.47%.

For the compound `Cc1ccc(-c2noc(-c3c(C)noc3C)n2)cc1`, the fluorescence artifact activation is 2%.

Regarding `CN1CCC(N(CCc2ccccc2)C(=O)CCC(=O)O)CC1`, the fluorescence artifact activation was 46% (active).

Regarding `O=C1CC(c2cccc(Oc3ccccc3)c2)NC(=O)N1` (configuration not stated), the fluorescence artifact activation is 0.02%.

Regarding `O=C(Nc1ccccc1C(=O)N/N=C/c1ccco1)c1ccc(F)cc1`, the fluorescence artifact activation is 1.44%.

For the compound `Cc1nc([N+](=O)[O-])c(Br)n1CC(=O)c1ccc2ccccc2c1`, the fluorescence artifact activation was 0.15%.

Consider `CC(=O)C1=C(O)CCCC1=NCc1nc2ccccc2[nH]1`, for which the fluorescence artifact activation is 0.23%.

`O=C(NCc1cccc(F)c1)c1cccc2c1C(=O)c1ccc(N3CCC(Cc4ccccc4)CC3)cc1S2(=O)=O`: the fluorescence artifact activation was 3.97%.

Take `COc1ccc(NC(=O)Cc2ccccc2)cn1`: the fluorescence artifact activation is 0.04%.

On to `O=C(N/N=C\c1c(O)ccc2ccccc12)c1cncc(Br)c1`, for which the fluorescence artifact activation is 0.16%.

As for `CCCS(=O)(=O)N1CCC(C(=O)NCCCN2CCC(Cc3ccccc3)CC2)CC1`, the fluorescence artifact activation is 0.05%.

In the case of `O=C(Nc1nc2c(s1)CN(Cc1ccccc1)CC2)c1cccc(S(=O)(=O)N2CCc3ccccc32)c1`, the fluorescence artifact activation is -0.03%.

As for `Cc1ccc2c(c1)c(/C=C/c1cc[n+](C)cc1)c(C)n2C`, the fluorescence artifact activation is 1.43%.

As to `O=C1c2cccc3c(N4CCCCC4)ccc(c23)C(=O)N1c1cccc(O)c1`, the fluorescence artifact activation was 6.35%.

`Cc1cc(NC(=O)COC(=O)C(Cc2ccccc2)NC(=O)c2ccco2)no1` (configuration not stated): the fluorescence artifact activation is 9.69%.

In the case of `CCOc1ccc(N=C2NC(=O)S/C2=C\c2ccc(N(C)C)cc2)cc1`, the fluorescence artifact activation is 1920% (active).

Consider `CN(C)S(=O)(=O)c1ccc2c(c1)/C(=C/c1cc3c([nH]1)CCCC3)C(=O)N2`, for which the fluorescence artifact activation is 3.96%.

Regarding `O=c1[nH]c2ccc(N=Cc3c(O)ccc4cc(Br)ccc34)cc2[nH]1`, the fluorescence artifact activation was -0.04%.

In the case of `CCn1cc(Cl)c(C(=O)NNC(=O)CCn2cc([N+](=O)[O-])cn2)n1`, the fluorescence artifact activation is -0.04%.

As for `COc1ccc(-c2onc3ccc(C(C)=O)cc23)cc1`, the fluorescence artifact activation was 5.91%.

Regarding `C=CCNC(=O)NC(=O)COC(=O)CC(NC(N)=O)c1ccc(Cl)cc1` (configuration not stated), the fluorescence artifact activation is 50.5% (active).

`CC(=O)N1C(=O)C(=C2C=C(C)OC(C)=C2)c2ccccc21`: the fluorescence artifact activation is 21.3% (active).

In the case of `Oc1ccc(-c2c(C3=CCCCC3)sc3ccccc23)cc1`, the fluorescence artifact activation is 28.2% (active).

Regarding `Oc1ccc2ccc3cccc[n+]3c2c1`, the fluorescence artifact activation is 12.9% (active).

In the case of `CCCCOc1ccc(C2OC34CCCCC3C(C#N)(C#N)C2(C#N)C(=N)O4)cc1` (configuration not stated), the fluorescence artifact activation was 0.1%.

Consider `Cc1nnc(-c2ccccc2)c(=O)n1/N=C/c1c(O)ccc2ccccc12`, for which the fluorescence artifact activation is 0.11%.

Regarding `N#Cc1ccc(CSc2nnc(-c3cnccn3)o2)cc1`, the fluorescence artifact activation is 45.1% (active).

For the compound `CCN1/C(=C2\SC(=S)N(Cc3ccccc3)C2=O)Sc2ccccc21`, the fluorescence artifact activation is 0.08%.
